Apaf-1 inh – inhibitors of human Apaf-1 apoptosome, primary screen, biochemical, DEVD-Rh110 fluorescence, uHTS | Apoptotic protease-activating factor 1 (Homo sapiens), O14727 | reconstituted apoptosome caspase-3 activity | inhibition, % at 20 µM | 330,000 tested, 0.71% active | AID 489030, 2010; active means inhibition of at least 40% at 20 µM;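 further: plate controls were DMSO wells for no effect and DEVD-CHO caspase inhibitor wells for full effect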
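Material: biochemical Apaf-1 apoptosome reconstitution. Medium: Hepes buffer, pH 7.5. Also added: cytochrome c activation, bis-DEVD rhodamine 110 substrate. Timing: 30 min compound preincubation, 50 min activation, room temperature. Measured by: rhodamine 110 fluorescence at Ex 480/Em 540 nm.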
FID counter – compounds displacing fluorescent DNA intercalator, primary screen, artefact control for HCV NS3 helicase inhibitor project, biochemical, FID fluorescence. DNA fluorescent intercalator displacement. inhibition, % at 7.9 µM. 290,000 tested, 0.17% active; in the data active means inhibition above about 37%;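 further: 0% = vehicle and 100% = reference compound; higher means more ethidium bromide displaced from hairpin DNA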
RAD52 anneal inh – RAD52 DNA annealing inhibitors, primary screen, biochemical, FRET, single point, set 2; recombinant RAD52 DNA annealing, FRET fluorescence; inhibition, % at 18.7 µM; 360,000 tested, 0.46% active;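 active means every replicate showing at least 50% inhibition; inconclusive means mean inhibition at least 50% but not in every replicate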
Neddylation inh – inhibitors of cullin neddylation, primary screen, biochemical, TR-FRET, uHTS, NAE and Ubc12; 360,000 tested, 0.58% active; NEDD8-conjugating enzyme Ubc12 (Homo sapiens) + NEDD8-activating enzyme E1 regulatory …; AID 651699, 2012; calls only at 25 µM; in the data active means inhibition above about 36%
Target sequence (P61081 whole entry, looked up): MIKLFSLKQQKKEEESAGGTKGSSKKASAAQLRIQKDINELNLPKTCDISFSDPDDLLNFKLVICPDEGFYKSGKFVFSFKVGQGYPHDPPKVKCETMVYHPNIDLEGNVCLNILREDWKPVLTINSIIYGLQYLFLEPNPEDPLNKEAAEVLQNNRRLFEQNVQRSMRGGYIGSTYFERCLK
Target sequence (Q13564 whole entry, looked up): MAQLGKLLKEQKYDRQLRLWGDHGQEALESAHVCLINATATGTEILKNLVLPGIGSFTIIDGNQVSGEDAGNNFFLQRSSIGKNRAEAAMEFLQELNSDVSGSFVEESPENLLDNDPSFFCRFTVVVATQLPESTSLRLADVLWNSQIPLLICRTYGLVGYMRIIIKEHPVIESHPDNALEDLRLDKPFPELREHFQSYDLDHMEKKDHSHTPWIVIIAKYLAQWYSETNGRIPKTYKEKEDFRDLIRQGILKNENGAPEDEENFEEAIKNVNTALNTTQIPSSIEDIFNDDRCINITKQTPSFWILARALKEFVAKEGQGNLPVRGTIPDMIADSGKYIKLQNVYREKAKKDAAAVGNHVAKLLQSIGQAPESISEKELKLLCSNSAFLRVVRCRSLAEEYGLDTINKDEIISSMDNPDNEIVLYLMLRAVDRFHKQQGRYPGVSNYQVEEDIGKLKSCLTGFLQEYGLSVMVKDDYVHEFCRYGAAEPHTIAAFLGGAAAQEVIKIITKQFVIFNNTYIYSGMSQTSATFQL
RAD54 branch – inhibitors of human RAD54 branch migration, primary screen, biochemical, fluorescence, single point; 360,000 tested, 0.14% active; inhibition, % at 10.4 µM; AID 602329, 2012; RAD54 Holliday junction branch migration, FAM/BHQ fluorescence;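 active means mean normalized replicate activity at least 40 and at least half of replicates scoring 40 or more; inconclusive means only one of the two criteria met; inactive means mean below 40 and under half of replicates reaching 40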;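 further: 0% = median of neutral control wells and 100% = median of positive control wells; inhibitors cause a drop in the FAM fluorescence signal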
UBC13 polyUb – UBC13 polyubiquitin chain formation inhibitors, primary screen, biochemical, TR-FRET, uHTS | 330,000 tested, 0.47% active | inhibition, % at 20 µM; in the data active means inhibition above about 45%, passing the limit was not always enough; inconclusive means no clear call, values can overlap the other calls
DNA binder FP – DNA-binding compounds via dye displacement, dose response, artefact control for RAD52 inhibitor project, biochemical, fluorescence polarization, cherry-pick. 1,000 tested, 8% active. AID 652128, 2013. shares compounds with RAD52 anneal inh. Salmon sperm DNA/acridine orange FP displacement. AC50, µM;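 active means fitted half-maximal concentration for signal loss at or below twice the highest dose tested, in every separate run, actives reach about 64 µM in these data; inconclusive means runs disagree, or flat partial signal loss, or poor fit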
* hit, by the source's call; i = inactive; ? = inconclusive; . = not tested or not shown. Sampled rows, rich in hits. Any-hit rate of the full collection: about 1.6%.

SMILES | Apaf-1 inh | FID counter | RAD52 anneal inh | Neddylation inh | RAD54 branch | UBC13 polyUb | DNA binder FP
CCOc1cc2c(C#N)c(N(CC)CC)nc(N)c2c(N)n1 | 29 | . | -2 | i | -6 | -15 | .
CSc1ccc2c(c1)C(N1CCN(C)CC1)Cc1ccc(F)cc1S2 (stereo not drawn) | 38 | . | 51* | i | 11 | 17 | i
C[C@@H]1CN([C@@H](C)CO)C(=O)c2cccc(NC(=O)Nc3ccc4c(c3)OCO4)c2O[C@@H]1CN(C)Cc1ccc(Oc2ccccc2)cc1 | . | . | 53 | . | 0 | . | i
CN1C(=O)c2cc(NC(=O)C3CC3)ccc2OC[C@@H]2O[C@H](CC(=O)O)CC[C@@H]21 | . | . | 12 | . | . | . | .
CC(=O)c1c(NCCc2ccccc2)nc(=S)n(-c2ccccc2)c1C | -2 | -22 | 58* | i | . | 1 | i
O=C(NC[C@H]1CC[C@@H]2[C@@H](CN2S(=O)(=O)c2ccccc2[N+](=O)[O-])O1)C1CC1 | . | . | -13 | . | . | . | .
CCOc1ccc(C2=Nc3ccc(Br)cc3C(c3ccc(N4CCOCC4)cc3)=NN2)cc1 | 23 | -5 | . | . | . | -7 | .
Cc1cc(C)c2c(N)c3cccc(C)c3nc2n1 | . | 31 | 78* | . | . | . | 32µM*
Cc1ccc2cc(C#N)c(NCCNC(=S)NCCCN(C)C)nc2c1C | 1 | 23 | 100* | . | . | 28 | i
O=C(N/N=C/c1c(O)n(-c2ccccc2Cl)c(=O)c2ccccc12)c1cccnc1 | . | -22 | -39 | i | . | . | .
FC(F)(F)c1ccc(CN2CCN(Cc3ccco3)CC2)cc1 | -13 | 2 | 97* | i | -8 | -3 | i
CCN1CCN(c2cc(C)c3cc(NC(=O)c4cnccn4)ccc3n2)CC1 | 10 | . | 59* | i | 47 | -9 | i
C[n+]1ccccc1COc1ccc(C(C)(C)C)cc1 | 5 | 5 | 99* | i | . | 6 | i
COc1cccc(/C=C2/Sc3ccc(C(=O)NCCCN4CCCC4)cc3NC2=O)c1 | 31 | 25 | 82* | i | ? | 27 | i
Oc1c(CN2CCCCC2)ccc2cccnc12 | . | . | 63* | i | 4 | . | i
COc1ccc(-n2nc3c(N4CCC(C(=O)NCCc5ccccc5C)CC4)nnc(C)c3c2C)cc1 | 23 | 8 | . | i | -1 | 9 | .
O=c1oc(-c2ccccc2Br)nc2ccccc12 | 7 | -3 | 102* | i | -4 | 9 | i
COc1cc(/C=N/n2nnnc2N)ccc1O | -7 | 7 | . | i | 13 | 6 | .
Fc1cccc(CN2[C@@H]3CNC[C@H]2C3c2ccc(-c3ccccc3)cc2)c1 (stereo partly drawn) | . | . | 31 | . | . | . | .
COc1ccc2sc3cccc(NCCN(C)C)c3c(=O)c2c1 | . | . | 58* | i | . | . | 39µM*
COc1cc(OC)nc(Nc2nc(C(N)CCc3ccccc3)cs2)n1 (stereo not drawn) | . | . | 62* | i | 13 | . | i
Cc1ccc(S(=O)(=O)N(C)C)cc1NC(=O)CN1C(=O)NC2(CCCCCC2)C1=O | 9 | -15 | -10 | i | -11 | 0 | .
CC(=O)c1ccc2c(c1)N(CCCN1CCC(CCO)CC1)c1ccccc1S2 | 14 | . | 2 | i | 11 | 15 | .
Cc1ccc(C(=O)N/C(=C/c2ccc(Cl)cc2)C(=O)Nc2cccc(C(=O)O)c2)cc1 | 10 | -30 | . | i | 6 | -7 | .
CCn1c2ccccc2c2cc(CN3CCN(Cc4cc(OC)ccc4O)CC3)ccc21 | 3 | 31 | 54* | i | 5 | 16 | i
SMILES | Apaf-1 inh | FID counter | RAD52 anneal inh | Neddylation inh | RAD54 branch | UBC13 polyUb | DNA binder FP
COc1cccc(-c2nc(N3CCN(C)CC3)c3ccccc3n2)c1O | 7 | 34 | 87* | i | . | 3 | ?
COc1ccccc1NC(=O)COC(=O)C12CC3CC(CC(Cl)(C3)C1)C2 | 23 | -11 | -7 | i | -2 | 41 | .
Cc1nnc(Sc2cc(NCCCO)c([N+](=O)[O-])c3nonc23)s1 | . | 4 | -9 | i | . | . | .
OC(c1ccccc1)(c1ccccc1)C1CCN(CCCOc2ccccc2Cl)CC1 | . | . | 55* | i | . | . | i
COc1cccc(/C=N\NC(=O)C2C(=O)NCC2c2ccccc2)c1O (stereo not drawn) | -1 | -14 | . | i | 0 | 13 | .
CNC[C@H]1Oc2ccc(NS(=O)(=O)c3ccc(C)cc3)cc2C(=O)N([C@@H](C)CO)C[C@@H]1C | . | . | 5 | . | -3 | . | .
CN1CCN(CCCNC(=O)c2ccc(/C=C3\Sc4ccccc4N(Cc4ccccc4F)C3=O)cc2)CC1 | . | 34 | 90* | i | . | . | i
CCN1CCc2c(sc(NC(=O)c3cc4ccccc4cc3OC)c2C(N)=O)C1 | 65* | 34 | 76* | . | 28 | 25 | i
COc1ccc(C(=O)Oc2ccc[nH]c2=O)cc1 | -1 | 5 | -14 | i | . | -8 | .
CCS(=O)(=O)N[C@H]1C=C[C@@H](CC(=O)NC2Cc3ccccc3C2)O[C@@H]1CO | . | . | -29 | . | -5 | . | .
CCCCCCN(C(=O)CCCCCN1C(=O)NC(c2ccc(-c3ccccc3)cc2)C(C(=O)OCc2ccccc2)=C1C)C(C(=O)NCCCC)c1ccc(-c2ccccc2)cc1 (stereo not drawn) | 7 | . | -6 | . | . | 2 | .
C[C@@H]1CN([C@@H](C)CO)S(=O)(=O)c2ccc(C#CC3CC3)cc2O[C@H]1CN(C)Cc1ccccc1 | . | . | -14 | . | 2 | . | .
CC(=O)c1ccc(-c2cnc3c(NC=O)cc(-c4ccc(N5CCN(C)CC5)cc4)cn23)cc1 | . | . | 67* | i | 35 | . | i
CCN(CC)CCOC(=O)c1ccc(NC(=O)/C=C/c2cccs2)cc1 | -12 | 7 | 58* | i | . | 2 | i
NC(=O)CCn1c(C(=O)c2cccc([N+](=O)[O-])c2)c2ccccc2[n+]1[O-] | -4 | -10 | -14 | i | -16 | 6 | .
OC(CN1CCCC1)Cn1ccc2ccccc21 (stereo not drawn) | 18 | 0 | 62* | i | 0 | 10 | i
C[C@@H]1CN([C@H](C)CO)C(=O)c2cc(C#CCN(C)C)cnc2O[C@H]1CN(C)S(C)(=O)=O | . | . | -9 | . | 8 | . | .
CCN1/C(=C/c2sc(-c3ccccc3C)c[n+]2C)Sc2ccccc21 | . | 0 | 69* | i | . | . | i
CCn1c(C)c(C(C)=O)c(NCc2ccccc2)nc1=S | -9 | -7 | 68* | i | 7 | 25 | i
CC(C)(c1ccccc1)c1ccc(OCCCN2CCNCC2)cc1 | 23 | 24 | 57* | i | . | 28 | i
COc1ccc(CN(C)C[C@@H]2OCCCC[C@@H](C)Oc3ccc(NC(=O)c4ccncc4)cc3C(=O)N([C@@H](C)CO)C[C@@H]2C)cc1 | . | . | 4 | . | 0 | . | .
